pEC50, pIC50: −log10 of the molar value. Activity calls are given as the source filed them. The calls are words filed in the database; no cut-off is given here.
What was measured:
[1] = molecular target: T1, Oxysterols receptor LXR-beta (Homo sapiens, UniProt P55055); assay: Transactivational antagonist activity at human LXRbeta transfected in HEK293 cells expressing CMX-Gal4N assessed as inhibition of T1317-induced luciferase activity after 16 hrs by reporter gene assay; type: functional, cell-based
T1 sequence (P55055 whole entry): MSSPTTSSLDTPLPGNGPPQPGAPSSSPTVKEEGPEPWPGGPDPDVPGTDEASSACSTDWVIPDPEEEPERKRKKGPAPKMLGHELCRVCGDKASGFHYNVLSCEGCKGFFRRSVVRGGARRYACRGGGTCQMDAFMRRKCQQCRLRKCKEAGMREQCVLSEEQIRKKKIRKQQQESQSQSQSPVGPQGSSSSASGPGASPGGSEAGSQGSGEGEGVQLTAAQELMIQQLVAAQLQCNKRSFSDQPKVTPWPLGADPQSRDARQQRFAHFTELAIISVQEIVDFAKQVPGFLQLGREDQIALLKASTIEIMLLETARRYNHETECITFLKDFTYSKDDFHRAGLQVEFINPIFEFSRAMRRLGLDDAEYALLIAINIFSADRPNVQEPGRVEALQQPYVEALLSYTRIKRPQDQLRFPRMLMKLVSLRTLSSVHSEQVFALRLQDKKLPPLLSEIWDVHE

[2] = molecular target: T2, Oxysterols receptor LXR-alpha (Homo sapiens, UniProt Q13133); assay: Transactivational antagonist activity at human LXRalpha transfected in HEK293 cells expressing CMX-Gal4N assessed as inhibition of T1317-induced luciferase activity after 16 hrs by reporter gene assay; type: functional, cell-based
T2 sequence (Q13133 whole entry): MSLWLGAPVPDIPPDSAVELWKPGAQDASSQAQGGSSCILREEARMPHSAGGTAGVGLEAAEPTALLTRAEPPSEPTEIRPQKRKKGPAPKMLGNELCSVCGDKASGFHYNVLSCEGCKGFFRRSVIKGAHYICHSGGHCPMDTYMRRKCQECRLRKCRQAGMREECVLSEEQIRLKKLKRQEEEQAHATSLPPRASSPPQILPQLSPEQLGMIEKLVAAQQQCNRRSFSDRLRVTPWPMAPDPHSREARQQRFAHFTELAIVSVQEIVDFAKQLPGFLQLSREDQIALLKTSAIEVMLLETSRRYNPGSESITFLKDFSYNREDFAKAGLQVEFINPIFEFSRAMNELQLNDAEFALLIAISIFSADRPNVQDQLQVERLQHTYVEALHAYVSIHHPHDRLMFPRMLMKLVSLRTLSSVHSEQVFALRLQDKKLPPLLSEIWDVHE

[3] = molecular target: T2, Oxysterols receptor LXR-alpha; assay: Transactivational agonist activity at human LXRalpha transfected in HEK293 cells expressing CMX-Gal4N assessed as luciferase activity at 30 uM after 16 hrs by reporter gene assay; type: cell-based; details: hek293, 16 h
[4] = molecular target: T1, Oxysterols receptor LXR-beta; assay: Transactivational agonist activity at human LXRbeta transfected in HEK293 cells expressing CMX-Gal4N assessed as luciferase activity at 30 uM after 16 hrs by reporter gene assay; type: cell-based; details: hek293, 16 h
[5] = molecular target: Liver X receptor (Homo sapiens) (UniProt Q13133+P55055); assay: Transrepressional activity at LXR in human TPA-activated THP1 cells assessed as inhibition of LPS-induced IL6 production at 30 uM incubated for 6 hrs prior to LPS-challenge measured after 18 hrs by ELISA; type: cell-based; details: THP-1
Outline: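 THP-1 cells were differentiated with 10 nM TPA for 48 h, then replated at 3 × 10⁴/well. They were pretreated with sample for 6 h before LPS (100 ng/mL). Supernatant IL-6 was measured by ELISA after 18 h.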

[6] = molecular target: T3, Oxysterols receptor LXR-alpha (Homo sapiens) (UniProt Q13133); assay: Binding affinity to human GST-tagged LXRalpha expressed in Escherichia coli BL21(DE3) at 1 uM after 1 hr by fluorescence polarization assay
T3 sequence (whole entry): T2 sequence (Q13133 whole entry)
Outline: (§1)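 Fluorescence polarization binding: full-length GST-hLXRα or GST was expressed in E. coli Rosetta(DE3) (0.4 mM IPTG, 15 °C, 24 h) and purified on glutathione resin. Protein dilutions, or 1 μM protein with competitor, were incubated with fluorescent probe 23 (1 μM) for 1 h at 0 °C. Buffer was 50 mM Tris-HCl, 10 mM reduced glutathione, pH 8.0; excitation 400 nm, emission 500 nm.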

[7] = Binding affinity to GST at 1 uM after 1 hr by fluorescence polarization assay; outline: as §1
[8] = molecular target: T1, Oxysterols receptor LXR-beta; assay: Transactivational agonist activity at human LXRbeta transfected in HEK293 cells expressing CMX-Gal4N assessed as luciferase activity after 16 hrs by reporter gene assay; type: cell-based
Outline: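 Gal4-hLXRα or Gal4-hLXRβ chimera (15 ng) cotransfected with tk-MH100×4-luc reporter (50 ng) and CMX-β-gal (10 ng) into HEK293 cells by calcium phosphate. Luciferase was normalized to β-gal, in triplicate.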

[9] = molecular target: T2, Oxysterols receptor LXR-alpha; assay: Transactivational agonist activity at human LXRalpha transfected in HEK293 cells expressing CMX-Gal4N assessed as luciferase activity after 16 hrs by reporter gene assay relative to N-(4-(1,1,1,3,3,3-hexafluoro-2-hydroxypropan-2-yl)phenyl)-N-methylbenzamide; type: cell-based; details: read-out: Efficacy
[10] = molecular target: T1, Oxysterols receptor LXR-beta; assay: Transactivational agonist activity at human LXRbeta transfected in HEK293 cells expressing CMX-Gal4N assessed as luciferase activity after 16 hrs by reporter gene assay relative to N-(4-(1,1,1,3,3,3-hexafluoro-2-hydroxypropan-2-yl)phenyl)-N-methylbenzamide; type: cell-based; details: read-out: Efficacy
[11] = molecular target: T2, Oxysterols receptor LXR-alpha; assay: Transactivational agonist activity at human LXRalpha transfected in HEK293 cells expressing CMX-Gal4N assessed as luciferase activity after 16 hrs by reporter gene assay; type: cell-based
[12] = molecular target: T4, Oxysterols receptor LXR-beta (Homo sapiens) (UniProt P55055); assay: Transactivational antagonist activity at human LXRbeta transfected in HEK293 cells expressing CMX-Gal4N assessed as inhibition of T1317-induced luciferase activity at 30 uM after 16 hrs by reporter gene assay; type: functional, cell-based
T4 sequence (whole entry): T1 sequence (P55055 whole entry)
Outline: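 Gal4-hLXRα or Gal4-hLXRβ chimera (15 ng) cotransfected with tk-MH100×4-luc reporter (50 ng) and CMX-β-gal (10 ng) into HEK293 cells by calcium phosphate. From 8 h post-transfection, cells got compound (0.1–30 μM) or DMSO for 16 h. Luciferase was normalized to β-gal, in triplicate.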

[13] = molecular target: T3, Oxysterols receptor LXR-alpha (Homo sapiens); assay: Transactivational antagonist activity at human LXRalpha transfected in HEK293 cells coexpressing CMX-Gal4N-NCoR assessed as NCoR recruitment after 16 hrs by reporter gene assay; type: functional, cell-based
Outline: (§2)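 Mammalian two-hybrid in HEK293 cells by calcium phosphate cotransfection: CMX-VP16N-hLXRα, Gal4N-fused SRC1, DRIP205, NCoR or SMRT (15 ng), tk-MH100×4-luc (50 ng) and CMX-β-gal (10 ng). Compound or DMSO added 8 h after transfection for 16 h. Luciferase was normalized to β-galactosidase, in triplicate.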

[14] = molecular target: T2, Oxysterols receptor LXR-alpha; assay: Transactivational agonist activity at human LXRalpha transfected in HEK293 cells coexpressing CMX-Gal4N-DRIP205 assessed as DRIP205 recruitment at 10 uM after 16 hrs by mammalian two-hybrid assay; type: cell-based; details: hek293, 16 h; outline: as §2
[15] = tested on: Peritoneal macrophage cell; assay: Inhibition of LPS-induced IL-6 production in LXRalpha,LXRbeta-deficient C57BL/6J mouse peritoneal macrophages at 10 uM incubated for 6 hrs prior to LPS-challenge measured after 18 hrs by ELISA; type: functional, cell-based
Outline: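 Thioglycollate-elicited peritoneal macrophages came from 8–10-week LXRα/β-null mice on C57BL/6J background, harvested 4 days post-injection. They were adhered, rested 24 h and plated at 2 × 10⁵/well, then pretreated with compound 6 h before LPS 10 ng/mL. Supernatant mIL-6 was measured by ELISA after 18 h; means ± SE of ≥3 independent measurements, ANOVA.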

[16] = molecular target: T2, Oxysterols receptor LXR-alpha; assay: Transactivational agonist activity at human LXRalpha transfected in HEK293 cells coexpressing CMX-Gal4N-SRC1 assessed as SRC1 recruitment at 10 uM after 16 hrs by mammalian two-hybrid assay; type: cell-based; details: hek293, 16 h; outline: as §2
[17] = molecular target: T3, Oxysterols receptor LXR-alpha (Homo sapiens); assay: Transactivational antagonist activity at human LXRalpha transfected in HEK293 cells coexpressing CMX-Gal4N-SMRT assessed as SMRT recruitment after 16 hrs by reporter gene assay; type: functional, cell-based; outline: as §2

C=C1c2ccccc2C(=O)N(C)c2ccc(CO)cc21
pIC50 [1]: < 5.00
pIC50 [2]: < 5.00
Activity [3]: Not Active
Activity [4]: Not Active

C=C1c2ccccc2C(=O)N(C)c2ccc(CCCCCCCCCCCC)cc21
pIC50 [1]: < 4.52
pIC50 [2]: < 4.52
Activity [3]: Not Active
inhibition [5]: inactive
Activity [4]: Not Active

COc1ccc(CCc2ccc(N3C(=O)c4ccc(N(C)C)cc4C3=O)cc2)cc1
Activity [6]: Active
Activity [7]: inactive

C=C1c2ccccc2C(=O)N(C)c2ccc(CCCCCC)cc21
pIC50 [1]: < 5.00
pIC50 [2]: < 5.00
Activity [3]: Not Active
Activity [4]: Not Active

CN(C(=O)c1ccccc1)c1ccc(C(O)(C(F)(F)F)C(F)(F)F)cc1
pEC50 [8]: 6.74
Emax [9]: 100%
Emax [10]: 100%
pEC50 [11]: 6.20

Cn1c(=O)c2ccccc2c2cc(C(O)(C(F)(F)F)C(F)(F)F)ccc21
pIC50 [2]: 5.39
Activity [3]: Not Active
inhibition [5]: inactive
Activity [4]: Not Active
inhibition [12]: inactive

CN1C(=O)c2ccccc2CCc2cc(C(O)(C(F)(F)F)C(F)(F)F)ccc21
pEC50 [8]: 6.59
Emax [9]: 117%
Emax [10]: 108%
pEC50 [11]: 6.04

C=C1c2ccc(-c3cccc(CC(=O)O)c3)cc2C(=O)N(C)c2ccc(CC)cc21
pIC50 [1]: 4.57
pIC50 [2]: 4.68
Activity [3]: Not Active
Activity [4]: Not Active

C=C1c2ccccc2C(=O)N(C)c2ccc(C(C)C)cc21
pIC50 [1]: < 5.00
pIC50 [2]: 5.77
Activity [3]: Not Active
Activity [4]: Not Active

C=C1c2ccc(-c3cccc(C(=O)O)c3)cc2C(=O)N(C)c2ccc(CC)cc21
pIC50 [1]: < 4.52
pIC50 [2]: < 4.52
Activity [3]: Not Active
inhibition [5]: inactive
Activity [4]: Not Active

[CH2-]c1c2ccccc2c(=O)[n+](C)c2ccc([N+](=O)[O-])cc12
pIC50 [1]: 4.89
pIC50 [2]: 5.21
Activity [3]: Not Active
Activity [4]: Not Active

C=C1c2ccccc2C(=O)N(C)c2ccccc21
pIC50 [1]: < 5.00
pIC50 [2]: < 5.00
inhibition [5]: inactive

C=C1c2ccccc2C(=O)N(C)c2ccc(C(C)(C)C)cc21
pIC50 [1]: < 5.00
Activity [13]: Dose-dependent effect
pIC50 [2]: 5.27
Activity [3]: Not Active
Activity [4]: Not Active
Activity [14]: Toxic
inhibition [15]: inactive
Activity [16]: Toxic
Activity [17]: Dose-dependent effect

C=C1c2ccccc2C(=O)N(C)c2ccc(N)cc21
pIC50 [1]: 4.57
pIC50 [2]: 4.72
Activity [3]: Not Active
Activity [4]: Not Active

C=C1c2ccccc2C(=O)N(C)c2ccc(C(C)=O)cc21
pIC50 [1]: 5.12
pIC50 [2]: 5.31
Activity [3]: Not Active
Activity [4]: Not Active

CN1C(=O)c2ccccc2Oc2cc(C(O)(C(F)(F)F)C(F)(F)F)ccc21
pEC50 [8]: 5.57
Emax [9]: 12%
Emax [10]: 49%
pEC50 [11]: 5.38

C=C1c2ccccc2C(=O)N(C)c2ccc(C(=O)O)cc21
pIC50 [1]: 4.59
pIC50 [2]: 4.85
Activity [3]: Not Active
Activity [4]: Not Active

C=C1c2ccc(-c3ccc(CC(=O)O)cc3)cc2C(=O)N(C)c2ccc(CC)cc21
pIC50 [1]: 4.82
pIC50 [2]: 5.66
Activity [3]: Not Active
Activity [4]: Not Active

C=C1c2ccc(-c3ccc(C(=O)O)cc3)cc2C(=O)N(C)c2ccc(CC)cc21
pIC50 [1]: 5.02
pIC50 [2]: 5.89
Activity [3]: Not Active
inhibition [5]: inactive
Activity [4]: Not Active

C=C1c2ccccc2C(=O)N(C)c2ccc(C)cc21
pIC50 [1]: < 5.00
pIC50 [2]: < 5.00
Activity [3]: Not Active
Activity [4]: Not Active
